This excerpt belongs to a sample that is enriched for hits.
VLA-4 inh: inhibition in human VLA-4 binding assay, primary screen, VLA-4 allosteric modulator project, MLPCN library, flow cytometry, VLA-4 expressing cells; ligand binding flow cytometry; inhibition, % (about 7 µM as worked out from the volumes in the protocol); hit rate 0.2% among 330,000; AID 2557, 2010; in the data active means inhibition above about 50%
Target sequence (P13612 whole entry, looked up): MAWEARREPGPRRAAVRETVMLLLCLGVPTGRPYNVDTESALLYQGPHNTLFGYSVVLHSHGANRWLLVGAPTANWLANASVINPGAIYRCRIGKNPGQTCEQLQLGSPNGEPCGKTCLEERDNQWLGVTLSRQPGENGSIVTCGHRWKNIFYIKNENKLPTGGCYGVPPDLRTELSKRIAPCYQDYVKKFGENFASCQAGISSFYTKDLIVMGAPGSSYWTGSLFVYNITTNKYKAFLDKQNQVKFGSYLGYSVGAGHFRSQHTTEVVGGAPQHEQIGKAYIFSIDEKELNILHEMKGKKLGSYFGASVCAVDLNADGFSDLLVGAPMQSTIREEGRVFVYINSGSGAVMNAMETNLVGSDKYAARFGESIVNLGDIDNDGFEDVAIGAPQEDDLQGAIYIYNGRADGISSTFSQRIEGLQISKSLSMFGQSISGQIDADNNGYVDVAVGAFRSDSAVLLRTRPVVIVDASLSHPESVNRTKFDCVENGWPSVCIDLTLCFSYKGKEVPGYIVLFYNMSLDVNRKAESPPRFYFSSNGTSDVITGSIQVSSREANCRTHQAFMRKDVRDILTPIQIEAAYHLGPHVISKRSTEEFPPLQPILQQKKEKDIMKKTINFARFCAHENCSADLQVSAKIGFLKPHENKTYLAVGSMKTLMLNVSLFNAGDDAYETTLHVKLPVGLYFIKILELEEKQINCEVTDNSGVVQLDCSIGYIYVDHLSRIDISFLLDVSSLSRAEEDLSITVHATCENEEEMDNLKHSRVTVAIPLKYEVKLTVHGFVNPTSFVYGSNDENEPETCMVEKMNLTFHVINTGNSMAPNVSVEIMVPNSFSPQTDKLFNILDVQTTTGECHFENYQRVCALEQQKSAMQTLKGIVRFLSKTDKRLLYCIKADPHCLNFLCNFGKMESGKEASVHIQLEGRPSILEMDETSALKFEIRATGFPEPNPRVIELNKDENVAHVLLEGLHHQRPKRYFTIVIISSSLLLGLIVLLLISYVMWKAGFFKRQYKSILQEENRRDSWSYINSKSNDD
CHOP UPR activ: activators of apoptotic CHOP UPR arm, primary screen, cell-based, CHO-CHOP luciferase reporter, luminescence, uHTS. UPR activation; percent of tunicamycin response over DMSO baseline. activation, % at 10 µM. hit rate 0.34% among 330,000;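 active means at 10 µM dose, activation of 40% or more, normalized to positive control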;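 further: 100% = tunicamycin at 10 µg/mL and 0% = DMSO alone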
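assay system = CHO CHOP reporter cells | amount = 500 CHO-CHOP cells per well | buffer or medium = F12 with 10% FBS | incubation = 16-18 h cell attachment, then 6 h compound exposure, 37 °C | detection = luminescence read with Steady-Glo | read-out = percent activation relative to tunicamycin control | controls = tunicamycin high control, DMSO low control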
CHOP inh: inhibitors of CHOP promoter induction, primary screen, cell-based, unfolded protein response, luciferase reporter; inhibition, % at 10 µM; AID 2732, 2010; CHO-K1 CHOP-promoter luciferase, tunicamycin-induced, 15-18 h; hit rate 3.8% among 220,000;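 active means compounds that reduced the stress-induced luciferase reporter signal by more than about 70% of percent inhibition, limit read from the data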;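 further: 0% = tunicamycin plus vehicle and 100% = wells without tunicamycin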
XBP1 UPR activ: activators of adaptive XBP1 UPR arm, primary screen, cell-based, CHO-XBP1 luciferase reporter, luminescence, uHTS; IRE1-XBP1 UPR activation; percent of tunicamycin response, DMSO as zero; activation, % at 20 µM; hit rate 0.33% among 330,000;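 active means versus positive control, 20 µM dose yields 30% or more activation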;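 further: 100% = tunicamycin at 10 µg/mL and 0% = DMSO only wells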
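Material: CHO-XBP1 cells stably carrying IRE1-XBP1-driven luciferase reporter / Amount: 1000 cells per well / Compound: 20 µM, 1% DMSO / Times: 6 h treatment, 37 °C / Detection: luciferase luminescence / Measure: % activation of reporter signal versus tunicamycin and DMSO controls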
B2AR ag: beta2AR agonists driving receptor internalization, primary screen, cell-based, FAP fluorogen, flow cytometry; Beta-2 adrenergic receptor (Homo sapiens), P07550; Am2.2-beta2AR cells; response, % (concentration not given with the values); hit rate 0.43% among 340,000;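 active means response above a set limit, near 3 SD of response in nonfluorescent compounds, cut at about 42% in these data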
* = called active by the depositor; . = no result given.

SMILES | VLA-4 inh | CHOP UPR activ | CHOP inh | XBP1 UPR activ | B2AR ag
OC(COc1ccc2ccccc2c1)CN1CCN(c2ccc(F)cc2)CC1 (centres undefined) | 15 | 1 | 87* | -1 | 1
O=C(Nc1cc(C(F)(F)F)ccc1N1CCOCC1)c1cccc(F)c1 | 7 | 1 | 76* | -2 | -9
CN(Cc1ccccc1F)C(=O)CN1c2cccc3cccc(c23)S1(=O)=O | 8 | 0 | . | 2 | 5
Cc1ccc(N(C)S(=O)(=O)c2cccc(C(=O)OCC(=O)c3c(N)n(C)c(=O)n(C)c3=O)c2)cc1 | 0 | -1 | . | -4 | 18
CC(C)(C)C(=O)COC(=O)C1=NN(c2ccccc2)C(=O)CC1 | 6 | -1 | . | -6 | 0
CC(C)CCNC(=O)c1onc(CSc2ccccc2)c1C(=O)NCCC(C)C | -9 | -3 | . | -3 | -2
COc1ccc(Cn2c(CCC(=O)Nc3ccc(C)c(C)c3)nc3cccnc32)cc1 | 14 | 0 | 86* | 0 | -3
N#C/C(=C(/O)COC(=O)CCCNC(=O)c1ccc(Cl)cc1)c1nc2ccccc2[nH]1 | -5 | 4 | -5 | -2 | 13
COc1ccc(OCc2nnc(SCC(=O)Nc3ccc(C)cc3)o2)cc1 | 6 | 0 | . | 0 | 9
CC(=O)Nc1ccc(S(=O)(=O)N2CCNC(=O)C2)cc1 | 17 | -1 | . | 0 | 5
CCC(=O)OCCNc1cc(SCCC(=O)OC)c2nonc2c1[N+](=O)[O-] | 16 | 0 | 10 | -2 | 77*
Brc1ccc(-c2ccc(C3Nc4cccc5cccc(c45)N3)o2)cc1 | -19 | 6 | . | 37* | .
Cc1ccc(N2CCN(c3ccc(C)cc3)C2c2ccncc2)cc1 | 24 | -1 | 77* | -3 | -3
Cn1c(=O)c([N+](=O)[O-])c(N2CCN(Cc3ccc4c(c3)OCO4)CC2)c2ccccc21 | 5 | 1 | -19 | 1 | 9
CCOc1ccc(-c2cc(NC(=O)Cn3ncc4c3-c3ccccc3OC4)on2)cc1OCC | 2 | 0 | 100* | -2 | 5
Cc1ccccc1NC(=O)C1CCCN(S(=O)(=O)c2ccc3c(c2)C(C)(C)C(=O)N3C)C1 (centres undefined) | -21 | 0 | . | -2 | -1
N#CC(C#N)=C/C(C#N)=C(/N)N1CCN(c2ccc(Cl)cc2)CC1 | -5 | 3 | 80* | 0 | -9
CCOc1ccccc1CN1CCCC(CNS(=O)(=O)c2ccc(OC)cc2)C1 (centres undefined) | 13 | 0 | . | -2 | 5
FC(F)(F)c1ccc(CSc2nccn2-c2ccccc2)cc1 | 6 | 3 | -2 | 0 | -3
C=CCn1c(SCC(=O)NNC(=O)Nc2ccc(C)cc2)nnc1-c1ccccc1 | 15 | 1 | 0 | 1 | -2
O=C(c1ccc2ccccc2n1)N1CCN(c2ccccc2)CC1 | 13 | 0 | -4 | 0 | -3
Cc1ccc2nc(-c3sc4nc(C)cc(C)c4c3N)[nH]c2c1 | -1 | -1 | 91* | -3 | -4
Cc1ccc(/C=C/C(=O)c2ccccc(=O)c2O)c(C)c1 | -5 | 5 | 77* | 2 | 15
CC(=O)NC(Cc1cccc(F)c1)C(=O)NC1CCN(c2ncccc2[N+](=O)[O-])CC1 (centres undefined) | 57* | 0 | -12 | -2 | -5
CC(=O)c1c(C)oc2c1C(=O)c1ccccc1C2=O | 12 | . | 73* | . | 0
SMILES | VLA-4 inh | CHOP UPR activ | CHOP inh | XBP1 UPR activ | B2AR ag
O=C(CSc1ccc2nnc(-c3ccc(F)cc3)n2n1)N1CCCc2ccccc21 | -13 | -1 | 40 | -4 | -7
CCN(C(=O)COC(=O)c1ccccc1Cc1ccccc1)c1c(N)n(Cc2ccccc2)c(=O)[nH]c1=O | . | . | . | . | -8
O=C(Nc1nnc(COc2ccccc2)s1)C1CCN(S(=O)(=O)c2ccc(Cl)cc2)CC1 | 7 | 2 | 80* | 0 | 12
COc1ccccc1N1CCN(C(c2cc3cc(C)ccc3[nH]c2=O)c2nnnn2C2CCCC2)CC1 (centres undefined) | 5 | 2 | 91* | 3 | 3
O=C(N=C1SC2CS(=O)(=O)CC2N1c1cccc(Cl)c1Cl)C1CC1 (centres undefined) | 6 | 1 | . | -1 | -5
Cc1c(NC(=O)c2ccc(Cl)s2)c(=O)n(-c2ccccc2)n1C | 8 | 2 | 4 | -1 | -6
CCCCC(=O)NC(c1ccc([N+](=O)[O-])cc1)c1c(O)ccc2ccccc12 (centres undefined) | -14 | 2 | 78* | -3 | 21
COc1ccccc1C(=O)N(Cc1nc(-c2ccc(Cl)cc2)no1)C(C)C | -4 | -2 | 75* | -3 | 10
COc1ccc([C@H]2CC(=O)C=C(c3cccc(C#N)c3)C2)cc1 | 3 | 0 | . | -1 | 3
Cc1ccc(C)c(N2CCN(C(=O)C3CCN(c4nc(C)cc(C)n4)CC3)CC2)c1 | -3 | 0 | 88* | -3 | 11
O=C(CCc1nnc2ccc(N3CCC4(CC3)OCCO4)nn12)Nc1ccc(F)cc1 | 11 | -2 | . | -3 | 3
CCOc1ccc(C(c2c(NC(=O)c3ccccc3)sc(C)c2C)N2CCN(CCO)CC2)cc1 (centres undefined) | 17 | 2 | 83* | 3 | 3
O=C(CCc1ccccc1)NC(=S)Nc1cccc(Br)c1 | -5 | 8 | 72* | 1 | -6
c1ccc(CNc2nc(-c3ccccc3)nc3ccccc23)cc1 | 12 | 0 | . | 0 | -8
C#CCOCCOCCOCCNc1nc(N2CCN(C(=O)CCCCCCCCCCNC(=O)Cn3cc(CCCCCN)nn3)CC2)nc(N2CCN(C(=O)CCCCCCCCCCNC(=O)[C@@H](CCC(=O)O)n3cc(CCCCCN)nn3)CC2)n1 | -1 | -1 | . | -1 | 13
COC(=O)c1ccc(CN2CCC(Oc3cccc(C(=O)N4CCCC4)c3)CC2)cc1 | 0 | 2 | . | 0 | 8
O=C(N/N=C/c1c[nH]c2ccccc12)c1[nH]c2ccc(Br)cc2c1-c1ccccc1 | . | . | 92* | . | 19
CCOC(=O)c1c(NC(=O)CSc2c[nH]c3ccccc23)sc2c1CCCC2 | -1 | 3 | 76* | -2 | 13
c1ccc(-c2csc(Nc3ccc4c(c3)OCCO4)n2)cc1 | 4 | 3 | 90* | 0 | 19
CC1Cc2ccccc2N1C(=O)Cc1cccs1 (centres undefined) | 3 | 0 | 71* | 1 | -11
Cc1cccc(OCC(=O)Nc2cccc3nsnc23)c1 | -1 | 2 | 44 | -3 | 8
CCOc1ccc(-c2nc(C#N)c(NCc3ccc4c(c3)OCO4)o2)cc1 | 12 | 2 | 78* | 5 | 10
O=C(Oc1ccc(/C=N/NC(=O)c2ccccn2)cc1)c1cccc(F)c1 | -15 | 0 | . | 0 | -7
S=C(NCCC(c1ccccc1)c1ccccc1)Nc1ccc(Cl)cc1 | 9 | 1 | 78* | -1 | 8
COCCOc1ccc(C(F)(F)F)cc1NC(=O)CN1C(=O)NC(C)(c2ccc3c(c2)OCO3)C1=O (centres undefined) | 2 | 0 | . | -2 | 2
COc1ccccc1/C=C1\SC(=S)N(CCC(=O)NC2=NCCS2)C1=O | -1 | -2 | 60 | -3 | 22
